This is an account of results in ChEMBL document CHEMBL2424560, “Structure- and reactivity-based development of covalent inhibitors of the activating and gatekeeper mutant forms of the epidermal growth factor receptor (EGFR)” (J Med Chem, 2013).

Active and inactive are the calls of the source.

Data set [1] deals with Epidermal growth factor receptor (Homo sapiens, UniProt P00533, L858R/T790M). In kind it is cell-based, NCI-H1975.
Data set [2] deals with Epidermal growth factor receptor (Homo sapiens, UniProt P00533, EX19DEL). In kind it is cell-based, PC-9.
In data set [3] the target is T1, Epidermal growth factor receptor (Homo sapiens, UniProt P00533). In kind it is cell-based, LoVo.
Data set [4] is described as follows: Lipophilicity, log D of the compound at pH 7.4. In kind it is physicochemical. The note with it: buffer.
A short description of data set [5]: (§1) Inhibition of human recombinant N-terminal GST-tagged EGFR L858R/[…] double mutant after 50 mins by HTRF assay.
The species entered for data set [6] is Homo sapiens. The description is as §1.
Data set [7] in a line: Half life in phosphate buffer at pH 7.4 at 50 uM by LC-MS analysis in presence of glutathione. In kind it is physicochemical. Conditions: phosphate buffer with glutathione.
Data set [8] relates to NCI-H1975. Description: Selectivity ratio of IC50 for EGFR L858R/[…] double mutant phosphorylation in human NCI-H1975 cells to IC50 for human recombinant N-terminal GST-tagged EGFR L858R/[…] double mutant. The class given is cell-based.
Data set [9] concerns the target T1, Epidermal growth factor receptor. Description: Inhibition of wild type human EGFR after 50 mins by HTRF assay. A general note: Time-resolved FRET reads energy transfer from a long-lived donor to a nearby acceptor.
The species entered for data set [10] is Homo sapiens. As to the kind of experiment: Selectivity ratio of IC50 for wild type human EGFR to IC50 for human recombinant N-terminal GST-tagged EGFR L858R/[…] double mutant.
The target of data set [11] is Mitogen-activated protein kinase kinase kinase 11 (Homo sapiens) (UniProt Q16584). As to the kind of experiment: Inhibition of MAP3K11 (unknown origin) at 1 uM relative to control. Summed up:
(§2)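 Broad panel of >70 kinases run as biochemical assays at University of Dundee, compound tested at 1 μM; percent inhibition relative to control.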

For data set [12], the target named is Myosin light chain kinase, smooth muscle (Homo sapiens) (UniProt Q15746). As to the kind of experiment: Inhibition of smMLCK (unknown origin) at 1 uM relative to control. Summed up:
as §2

Data set [13] deals with T2, Lymphokine-activated killer T-cell-originated protein kinase (Homo sapiens) (UniProt Q96KB5).
T2 sequence (whole entry): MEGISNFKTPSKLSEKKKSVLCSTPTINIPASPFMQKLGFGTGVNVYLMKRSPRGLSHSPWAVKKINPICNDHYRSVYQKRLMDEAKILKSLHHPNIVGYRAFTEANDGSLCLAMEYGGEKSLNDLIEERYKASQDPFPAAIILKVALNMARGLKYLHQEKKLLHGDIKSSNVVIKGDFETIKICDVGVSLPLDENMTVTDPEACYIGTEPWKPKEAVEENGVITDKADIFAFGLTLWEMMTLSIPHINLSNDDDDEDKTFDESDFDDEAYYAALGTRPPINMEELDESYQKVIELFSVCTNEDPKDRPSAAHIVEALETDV
As to the kind of experiment: Inhibition of PBK (unknown origin) at 1 uM relative to control. An outline of the steps: as §2

Data set [14] has as its target Serine/threonine-protein kinase Chk2 (Homo sapiens) (UniProt O96017). As to the kind of experiment: Inhibition of CHK2 (unknown origin) at 1 uM relative to control. Summed up: as §2
The test system of data set [15] is A-431. As to the kind of experiment: Antitumor activity against wild type human A431 cells xenografted in SCID mouse assessed as tumor growth inhibition at 60 mg/kg/day, po after 7 days relative to vehicle-treated control. The class given is functional. The note with it: read-out: TGI. (In xenograft studies the graft and the host belong to different species.)

The target in data set [16] is Vascular endothelial growth factor receptor 1 (Homo sapiens) (UniProt P17948). Description: Inhibition of FLT1 (unknown origin) at 1 uM relative to control. An outline of the steps:
as §2

Data set [17] has as its target Insulin receptor (Homo sapiens) (UniProt P06213). As to the kind of experiment: Inhibition of insulin receptor (unknown origin) at 1 uM relative to control. An outline of the steps: as §2
Data set [18] addresses Tyrosine-protein kinase BTK (Homo sapiens) (UniProt Q06187). As to the kind of experiment: Inhibition of BTK (unknown origin) at 1 uM relative to control. Summed up: as §2
Data set [19] addresses Calcium/calmodulin-dependent protein kinase kinase 2 (Homo sapiens) (UniProt Q96RR4). As to the kind of experiment: Inhibition of CAMKKbeta (unknown origin) at 1 uM relative to control. Summed up: as §2
Data set [20] addresses Maternal embryonic leucine zipper kinase (Homo sapiens) (UniProt Q14680). As to the kind of experiment: Inhibition of MELK (unknown origin) at 1 uM relative to control. An outline of the steps:
as §2

The target of data set [21] is Insulin-like growth factor 1 receptor (Homo sapiens) (UniProt P08069). Description: Inhibition of IGF1R (unknown origin) at 1 uM relative to control. Summed up:
as §2

Data set [22] deals with PC-9. Description: Antitumor activity against human PC9 cells harboring EGFR exon 19 deletion activating mutant xenografted in SCID mouse assessed as tumor growth inhibition at 60 mg/kg/day, po after 7 days relative to vehicle-treated control. The note with it: read-out: TGI. The class given is functional.
The subject of data set [23] is NCI-H1975. As to the kind of experiment: Antitumor activity against human NCI-H1975 cells harboring EGFR L858R/[…] double mutant xenografted in SCID mouse assessed as tumor growth inhibition at 60 mg/kg/day, po after 7 days relative to vehicle-treated control. The class given is functional. Conditions: read-out: TGI.
Data set [24] in a line: Aqueous solubility of the compound. The class given is physicochemical. The note with it: buffer.

T1 sequence (P00533 whole entry): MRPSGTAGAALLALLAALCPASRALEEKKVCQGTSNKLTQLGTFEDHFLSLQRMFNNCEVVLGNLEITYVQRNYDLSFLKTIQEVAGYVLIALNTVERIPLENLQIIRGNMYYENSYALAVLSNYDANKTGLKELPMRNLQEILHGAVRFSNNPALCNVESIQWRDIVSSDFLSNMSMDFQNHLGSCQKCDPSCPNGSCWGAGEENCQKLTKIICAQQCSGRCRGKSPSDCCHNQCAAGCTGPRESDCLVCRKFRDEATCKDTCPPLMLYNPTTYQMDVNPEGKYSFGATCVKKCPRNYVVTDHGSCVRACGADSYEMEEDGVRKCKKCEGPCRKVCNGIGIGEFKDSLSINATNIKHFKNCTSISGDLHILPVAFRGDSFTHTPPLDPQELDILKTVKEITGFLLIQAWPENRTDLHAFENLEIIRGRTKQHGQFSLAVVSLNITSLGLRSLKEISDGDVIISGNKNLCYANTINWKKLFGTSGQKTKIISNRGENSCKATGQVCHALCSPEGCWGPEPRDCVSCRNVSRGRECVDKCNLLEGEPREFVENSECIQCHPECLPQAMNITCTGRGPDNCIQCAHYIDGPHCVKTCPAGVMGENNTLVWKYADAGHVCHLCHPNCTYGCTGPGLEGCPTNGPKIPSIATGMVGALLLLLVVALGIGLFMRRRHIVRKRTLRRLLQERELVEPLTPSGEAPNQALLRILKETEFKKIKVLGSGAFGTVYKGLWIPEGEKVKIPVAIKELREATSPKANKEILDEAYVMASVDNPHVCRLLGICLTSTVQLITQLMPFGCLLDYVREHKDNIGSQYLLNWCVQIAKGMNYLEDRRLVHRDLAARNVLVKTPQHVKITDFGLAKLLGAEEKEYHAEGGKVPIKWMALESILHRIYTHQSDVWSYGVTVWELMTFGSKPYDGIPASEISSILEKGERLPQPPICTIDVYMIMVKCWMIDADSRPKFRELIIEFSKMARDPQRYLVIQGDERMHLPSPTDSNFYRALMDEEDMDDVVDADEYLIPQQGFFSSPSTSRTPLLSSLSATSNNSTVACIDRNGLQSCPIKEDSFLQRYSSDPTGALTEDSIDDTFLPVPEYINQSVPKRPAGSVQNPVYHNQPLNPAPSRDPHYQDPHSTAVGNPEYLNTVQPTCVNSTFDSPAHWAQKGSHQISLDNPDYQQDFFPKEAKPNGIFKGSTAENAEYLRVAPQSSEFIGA
Epidermal growth factor receptor (Homo sapiens, UniProt P00533, EX19DEL), sequence (P00533 whole entry, looked up, stated change not applied): as the sequence (P00533 whole entry) above
Epidermal growth factor receptor (Homo sapiens, UniProt P00533, L858R/T790M), sequence (P00533 25-1210 T790M/L858R limits assumed): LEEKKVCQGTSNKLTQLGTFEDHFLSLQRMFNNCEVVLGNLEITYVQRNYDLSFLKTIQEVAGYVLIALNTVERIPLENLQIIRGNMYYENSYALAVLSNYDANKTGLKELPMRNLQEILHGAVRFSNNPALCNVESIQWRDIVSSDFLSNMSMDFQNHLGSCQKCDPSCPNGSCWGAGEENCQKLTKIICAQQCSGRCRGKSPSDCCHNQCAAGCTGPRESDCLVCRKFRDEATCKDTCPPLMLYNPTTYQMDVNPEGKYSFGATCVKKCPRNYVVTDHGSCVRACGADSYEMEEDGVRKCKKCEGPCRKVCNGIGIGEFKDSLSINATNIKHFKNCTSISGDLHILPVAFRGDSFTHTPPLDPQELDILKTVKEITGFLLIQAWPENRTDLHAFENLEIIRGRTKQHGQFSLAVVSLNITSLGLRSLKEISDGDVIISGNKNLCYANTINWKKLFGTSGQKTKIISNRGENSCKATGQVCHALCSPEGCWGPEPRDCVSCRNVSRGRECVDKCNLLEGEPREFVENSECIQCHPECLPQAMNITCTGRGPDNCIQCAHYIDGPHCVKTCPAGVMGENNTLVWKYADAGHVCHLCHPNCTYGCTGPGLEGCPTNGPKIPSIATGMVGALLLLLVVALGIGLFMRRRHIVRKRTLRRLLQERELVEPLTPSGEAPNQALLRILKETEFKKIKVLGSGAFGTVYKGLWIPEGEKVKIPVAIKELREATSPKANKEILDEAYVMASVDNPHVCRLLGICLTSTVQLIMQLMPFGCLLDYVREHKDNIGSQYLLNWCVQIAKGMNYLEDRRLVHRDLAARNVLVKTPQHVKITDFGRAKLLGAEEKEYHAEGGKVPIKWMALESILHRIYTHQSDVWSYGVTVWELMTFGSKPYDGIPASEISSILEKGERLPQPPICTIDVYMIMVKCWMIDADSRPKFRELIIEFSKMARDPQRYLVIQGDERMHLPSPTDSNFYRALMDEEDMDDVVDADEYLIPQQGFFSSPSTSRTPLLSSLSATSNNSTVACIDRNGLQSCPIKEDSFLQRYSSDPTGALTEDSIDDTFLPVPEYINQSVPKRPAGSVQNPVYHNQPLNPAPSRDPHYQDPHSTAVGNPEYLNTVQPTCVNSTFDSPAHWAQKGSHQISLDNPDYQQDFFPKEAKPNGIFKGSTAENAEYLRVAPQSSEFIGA
Tyrosine-protein kinase BTK (Homo sapiens), sequence (Q06187 whole entry): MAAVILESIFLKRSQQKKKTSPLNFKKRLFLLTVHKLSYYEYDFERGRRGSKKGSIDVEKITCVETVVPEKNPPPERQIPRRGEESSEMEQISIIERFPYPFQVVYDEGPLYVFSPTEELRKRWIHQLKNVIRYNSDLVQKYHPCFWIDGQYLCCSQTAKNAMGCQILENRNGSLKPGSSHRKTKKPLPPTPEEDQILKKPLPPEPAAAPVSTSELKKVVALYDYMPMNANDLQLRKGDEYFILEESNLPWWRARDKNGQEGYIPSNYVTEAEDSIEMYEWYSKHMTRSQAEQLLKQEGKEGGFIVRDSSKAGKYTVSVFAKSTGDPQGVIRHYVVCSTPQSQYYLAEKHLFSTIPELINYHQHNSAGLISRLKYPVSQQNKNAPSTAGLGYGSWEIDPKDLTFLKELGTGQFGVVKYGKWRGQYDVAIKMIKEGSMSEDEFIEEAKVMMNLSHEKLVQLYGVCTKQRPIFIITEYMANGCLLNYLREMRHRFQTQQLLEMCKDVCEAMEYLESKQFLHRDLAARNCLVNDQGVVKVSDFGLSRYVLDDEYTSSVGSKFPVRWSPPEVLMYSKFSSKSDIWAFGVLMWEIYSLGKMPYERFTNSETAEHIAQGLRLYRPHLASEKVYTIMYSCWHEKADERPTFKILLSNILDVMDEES
Mitogen-activated protein kinase kinase kinase 11 (Homo sapiens), sequence (Q16584 whole entry, looked up): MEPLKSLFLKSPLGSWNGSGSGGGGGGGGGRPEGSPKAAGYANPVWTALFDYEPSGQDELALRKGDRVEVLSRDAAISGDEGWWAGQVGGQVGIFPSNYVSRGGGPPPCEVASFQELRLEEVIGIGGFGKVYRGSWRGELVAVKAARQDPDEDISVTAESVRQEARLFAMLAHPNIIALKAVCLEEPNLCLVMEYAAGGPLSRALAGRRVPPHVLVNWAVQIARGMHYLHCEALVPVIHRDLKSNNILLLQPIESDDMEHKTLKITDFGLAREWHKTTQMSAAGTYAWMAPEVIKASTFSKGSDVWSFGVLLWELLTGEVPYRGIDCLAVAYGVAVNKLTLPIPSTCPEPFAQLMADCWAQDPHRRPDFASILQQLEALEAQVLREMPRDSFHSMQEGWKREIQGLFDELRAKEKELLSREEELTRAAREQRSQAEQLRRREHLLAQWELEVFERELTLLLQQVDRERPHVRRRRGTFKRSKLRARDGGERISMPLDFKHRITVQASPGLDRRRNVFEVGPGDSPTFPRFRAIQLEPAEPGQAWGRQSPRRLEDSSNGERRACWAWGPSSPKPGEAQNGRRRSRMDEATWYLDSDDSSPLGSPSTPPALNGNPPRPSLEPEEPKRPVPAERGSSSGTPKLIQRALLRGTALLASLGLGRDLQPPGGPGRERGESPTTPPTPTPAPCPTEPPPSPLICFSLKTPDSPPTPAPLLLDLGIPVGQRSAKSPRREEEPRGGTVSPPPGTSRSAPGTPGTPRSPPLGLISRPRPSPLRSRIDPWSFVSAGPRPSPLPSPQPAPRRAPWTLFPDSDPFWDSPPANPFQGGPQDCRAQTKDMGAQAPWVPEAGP

One may read the IC50 as the midpoint of a concentration-inhibition curve. One may read the logD as the decadic logarithm of the distribution of all forms, ionised or not, between an organic phase and buffer at a given pH. For the compound `C=CC(=O)Nc1cc(Nc2nccc(-c3c[nH]c4ccccc34)n2)c(OC)cc1N1CCN(C)CC1`, the IC50 in [1] was found to be 68 nM; in data set [2] it was 17 nM; in data set [3], 1300 nM. Also, in [4], the logD was found to be 3.4.

As for `COc1ccc(NC(=O)/C=C/CN(C)C)cc1Nc1nccc(-c2cnn3ccccc23)n1`, the IC50 was found to be 250 nM in [1], 390 nM in [2] and 20000 nM in [3].

With `COc1ccc(NC(=O)/C=C/CN(C)C)cc1Nc1ncc(C)c(-c2cnn3ccccc23)n1`, the results for the IC50 in data set [1], in data set [2] and in [3] were 290 nM, 250 nM and 24000 nM, respectively.

`C=CC(=O)Nc1cc(Nc2nccc(-c3cnn4ccccc34)n2)c(OC)cc1N1CCN(C)CC1`: the IC50 in data set [2] came to 140 nM; in data set [3], 19000 nM.

As for `COc1ccc(NC(=O)CC#N)cc1Nc1ncc(Cl)c(-c2c[nH]c3ccccc23)n1`, the IC50 is 2800 nM in data set [1], 1800 nM in [2], over 30000 nM in data set [3] and 65 nM in [5].

Usually inhibition stands for the change of the read-out against control, counted positive when it falls. For the compound `COc1cc2ncnc(Nc3ccc(F)c(Cl)c3)c2cc1NC(=O)/C=C/CN1CCCCC1`, the inhibition result in [6] is “Active”.

For the compound `C=CC(=O)Nc1cccc(Nc2ncc(Cl)c(-c3c[nH]c4ccccc34)n2)c1`, the IC50 in data set [1] worked out at 81 nM; in data set [2], 270 nM; in [3], 3500 nM; in data set [5], 53 nM. Besides, in data set [4], the logD is over 4.3.

Compound `C=CC(=O)Nc1cc(Nc2ncc(Cl)c(-c3c[nH]c4ccccc34)n2)c(OC)cc1N1CCN(C)CC1` registered an IC50 in data set [2] of 23 nM.

Take `C=CC(=O)Nc1ccc(OC)c(Nc2ncc(Cl)c(-c3c[nH]c4ccccc34)n2)c1`: the IC50 in data set [1] came to 22 nM; in data set [2] it was 29 nM; in data set [3], 550 nM; in [5] it was 6.3 nM. Further, the logD in data set [4] is over 4.3.

Usually half-life stands for the time needed for the level to fall by half in the phase considered. Consider `CN(C)C/C=C/C(=O)Nc1cc2c(Nc3ccc(F)c(Cl)c3)ncnc2cc1O[C@H]1CCOC1` [AFATINIB], for which the half-life at 50 µM in data set [7] is 25 min.

With `COc1ccc(NC(=O)/C=C/CN(C)C)cc1Nc1ncc([S+](C)[O-])c(-c2cnn3ccccc23)n1` (centres undefined), the IC50 in [1] is 15200 nM; in [2], 1300 nM; in [3], over 30000 nM. In addition, the logD in data set [4] turned out to be 1.3.

As for `COc1cc(N2CCN(C(C)=O)CC2)ccc1Nc1ncc(Cl)c(-c2c[nH]c3ccccc23)n1`, the IC50 in data set [1] stood at 770 nM; in data set [5], 9 nM; in data set [9] it was 790 nM. The Ratio IC50 came out at 90 in data set [8] and 88 in data set [10].

For `COc1ccc(NC(=O)/C=C/CN(C)C)cc1Nc1ncc(Cl)c(-c2cnn3ccccc23)n1`, the inhibition in [11], in [12], in data set [13], in data set [14], in data set [16] and in data set [17] was over 75% in each case. In addition, the inhibition in data set [18], in data set [19], in data set [20] and in data set [21] was over 75% throughout. The results for the inhibition in vivo at 60 mg/kg/day in [15], in [22] and in data set [23] were 46%, 134% and 105%, respectively.

For `C=CC(=O)Nc1ccc(OC)c(Nc2ncc(Cl)c(-c3cnn4ccccc34)n2)c1`, the IC50 in data set [1] stood at 33 nM; in data set [2] it was 150 nM; in data set [3] it was 12800 nM. For the same compound, in [4], the logD is over 4.3.

On to `COc1ccc(NC(=O)/C=C/CN(C)C)cc1Nc1ncc(Cl)c(-c2c[nH]c3ccccc23)n1`, for which the IC50 stood at 53 nM in [1], 85 nM in data set [2] and 1550 nM in data set [3].

For the compound `COc1ccc(NC(=O)CCCN(C)C)cc1Nc1ncc(Cl)c(-c2cnn3ccccc23)n1`, the values for the IC50 in data set [1] and in data set [5] were 2300 nM and 18 nM, respectively.

Turning to `COc1ccc(NC(=O)/C=C/CN(C)C)cc1Nc1ncc(F)c(-c2cnn3ccccc23)n1`, the IC50 in data set [1] was 220 nM; in [2], 380 nM; in [3], 19000 nM. This compound also displayed a logD in data set [4] of 3.3.

As to `C=CC(=O)Nc1ccccc1`, in data set [24], the solubility result is listed as “soluble”.

Regarding `C=CC(=O)Nc1cc2c(Nc3ccc(F)c(Cl)c3)ncnc2cc1OCCCN1CCOCC1`, the inhibition entry in data set [6] was “Active”.

As for `C=CC(=O)Nc1ccc(Nc2ncc(Cl)c(-c3c[nH]c4ccccc34)n2)cc1`, the IC50 is 12900 nM in [1], 19000 nM in data set [2], over 30000 nM in data set [3] and 320 nM in [5].

As for `C=CC(=O)N1CCc2cc(OC)c(Nc3ncc(Cl)c(-c4c[nH]c5ccccc45)n3)cc21`, the IC50 in data set [1] was 2100 nM; in data set [2], 2800 nM; in data set [3], over 30000 nM; in [5], 52 nM.
